Assay results pooled from the literature.
Protocols differ between the studies behind these lines.

| SMILES | target or system | test | system | conditions | quantity | result |
| --- | --- | --- | --- | --- | --- | --- |
| COc1ccc(S(=O)(=O)c2ccc(OC)c(OC)c2OC)cc1 |  | tubulin polymerisation, inhibitor, absorbance |  | pH 6.6 | IC50 | > 40 µM |
| CC(C)C[C@H](NC(=O)[C@H](Cc1ccccc1)NC(=O)c1cnccn1)B(O)O | RERF-LC-MS | cell growth or viability, ATP luminescence |  |  | IC50 | 0.02 µM |
| Cc1cc(C)cc(COc2cc3c(cc2OCc2cc(C)cc(C)c2)[C@H]2C[C@](O)(Cc4cn(CCc5ccccc5)nn4)C[C@H](C)N2CC3)c1 | ASPC1 | cell growth or viability, MTT |  |  | IC50 | 0.794 µM |
| COc1cc(Nc2nccc(-c3cnn4nc(OC)ccc34)n2)cc(C(F)(F)F)c1 | HEC-1-A | cell growth or viability, ATP luminescence |  |  | IC50 | 1 µM |
| C[C@@H]1[C@H](O)[C@@H](C)/C=C/C=C/C=C/C=C/C=C/C=C/C=C/[C@H](O[C@@H]2O[C@H](C)[C@@H](O)[C@H](N)[C@@H]2O)C[C@@H]2O[C@](O)(C[C@@H](O)C[C@@H](O)[C@H](O)CC[C@@H](O)C[C@@H](O)CC(=O)O[C@H]1C)C[C@H](O)[C@H]2C(=O)O | Cryptococcus neoformans | microbial growth | ATCC90113 |  | IC50 | 0.75 mg/L |
| C=CS(=O)(=O)Nc1ccc(CCn2cc(C[C@@]3(O)C[C@@H]4c5cc(OCc6cc(C)cc(C)c6)c(OCc6cc(C)cc(C)c6)cc5CCN4[C@@H](C)C3)nn2)cc1 | ASPC1 | cell growth or viability, MTT |  |  | IC50 | 1.88 µM |
| Cc1ccccc1-n1cc(Cn2c(C(=O)O)nc3ccccc3c2=O)nn1 | Nakaseomyces glabratus | microbial growth, broth dilution | ATCC90030 | 24 h | IC50 | 358 mg/L |
| Cc1cc(Nc2ncc(Cl)c(Nc3ccccc3S(=O)(=O)C(C)C)n2)c(OC(C)C)cc1C1CCNCC1 | KARPAS-299 | cell growth or viability, MTT |  | 5 µg/mL, 72 h | inhibition | 97.7% |
| Cc1cc(C)cc(COc2cc3c(cc2OCc2cc(C)cc(C)c2)C2CC(O)(Cc4cn(CCCCCCOc5ccc6c(c5)C(=O)N(C5CCC(=O)NC5=O)C6=O)nn4)CC(C)N2CC3)c1 (stereo not drawn) | ASPC1 | cell growth or viability, MTT |  |  | IC50 | 0.89 µM |
| O=C(O)c1nc2ccccc2c(=O)n1Cc1cn(-c2ccccc2)nn1 | Nakaseomyces glabratus | microbial growth, broth dilution | ATCC90030 | 24 h | IC50 | 566 mg/L |
| COc1ccc(Sc2ccc(C)cc2)c(OC)c1OC |  | tubulin polymerisation, inhibitor, absorbance |  | pH 6.6 | IC50 | > 40 µM |
| Cc1cc(C)cc(COc2cc3c(cc2OCc2cc(C)cc(C)c2)[C@H]2C[C@](O)(Cc4cn(CCc5ccc(N)cc5)nn4)C[C@H](C)N2CC3)c1 | ASPC1 | cell growth or viability, MTT |  |  | IC50 | 0.568 µM |
| C[C@@H](Oc1cc(-c2cnn(C3CCNCC3)c2)cnc1N)c1c(Cl)ccc(F)c1Cl | KARPAS-299 | cell growth or viability, MTT |  | 0.2 µg/mL, 72 h | inhibition | 75.5% |
| C=CS(=O)(=O)Nc1ccc(Cn2cc(C[C@@]3(O)C[C@@H]4c5cc(OCc6cc(C)cc(C)c6)c(OCc6cc(C)cc(C)c6)cc5CCN4[C@@H](C)C3)nn2)cc1 | ASPC1 | cell growth or viability, MTT |  |  | IC50 | 0.823 µM |
| COc1ccc([S+]([O-])c2ccc(C)cc2)c(OC)c1OC (stereo not drawn) |  | tubulin polymerisation, inhibitor, absorbance |  | pH 6.6 | IC50 | > 40 µM |
